Screening results deposited in PubChem by Columbia University Molecular Screening Center.
This is one part of a sample in which hits are shown more often than they occur.
INS promoter act = activators of insulin promoter-driven GFP, primary screen, imaging, TRM-6 cells, eGFP reporter, cell count | plate-scaled: unstimulated 0, stimulated control 100 | actives 0.81% (n = 130,000) | activation, % at 2 µM | AID 1296, 2008;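 active = activation at 2 µM above a set limit, confirmed on inspection of the cell images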;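 note: share of cells whose green reporter signal exceeds an intensity cutoff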
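material = TRM-6 human fetal islet cells, insulin promoter–eGFP reporter | input = 1,000 TRM-6 cells seeded per well | benchmarks = stimulated versus unstimulated wells as plate controls | measured by = automated fluorescence imaging of paraformaldehyde-fixed, Hoechst-counterstained cells, green channel | schedule = compound exposure 48 h, 37 °C | reagent = tamoxifen at 0.75 µM added at seeding for reporter induction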
* = called active by the depositor.

SMILES	INS promoter act
Nc1ccc(C(=O)c2ccccc2C(=O)O)cc1Cl	5.3
CC(C)CC(=O)NC(=S)Nc1ccc(S(=O)(=O)N2CCN(C)CC2)cc1	7.7
CCCN1C(=O)CC(c2ccco2)Sc2ccccc21 (stereo not drawn)	3.2
O=C(NN1C(=O)C2C3CCC(O3)C2C1=O)c1ccc(Br)o1 (stereo not drawn)	8.3
Nc1nc2nc(-c3ccc(OCc4ccccc4)cc3)cc(C(F)(F)F)n2n1	-3.4
Cc1c(NS(=O)(=O)N2CCCCC2)c(=O)n(-c2ccccc2)n1C	7.1
S=C(Nc1ccc2cn[nH]c2c1)Nc1ccccc1Cl	-64.3
O=C(CCC(=O)N1CCc2ccccc21)N1CCc2ccccc21	569.2*
CC1SC(c2ccc(Cl)cc2)NC1=O (stereo not drawn)	443.8*
COc1cc(S(=O)(=O)Nc2ccc(C)cc2)ccc1N=Cc1c(C)[nH]n(-c2ccccc2)c1=O	-72.0
CCCCCC/C(=N\NS(C)(=O)=O)c1ccccc1	0.0
COc1cccc(NC(=O)Cc2ccccc2)c1	-72.7
C=CCn1c(CNC(=O)c2cccs2)nnc1SCC(=O)c1ccc(Br)cc1	91.7*
CCC(=O)NC(=S)Nc1cccc(Cl)c1N1CCCCC1	-3.3
CCCN(Cc1cc2cc(C)ccc2[nH]c1=O)C(=O)c1cccc(OC)c1	196.8*
Fc1ccc(COc2ccc(Cl)cc2/C=N/Nc2nc(N3CCCC3)nc(N3CCCC3)n2)cc1	658.3*
Cc1cc(=O)[nH]c(N/N=C/C2=C(N3CCOCC3)C(=C\c3ccc(Cl)cc3)/CC2)n1	-3.2
O=C(CN(Cc1cccs1)C(=O)CN1C(=O)COc2ccccc21)NCc1ccco1	-7.7
Cc1ccc(NC(=O)CSc2nnc(-c3n[nH]c4ccccc34)n2-c2ccccc2)c(C)c1	9.1
Nc1nc(F)cc(NCc2ccccc2)n1	114.3
C=CCN1CCN(c2ccncc2S(=O)(=O)N2CCOCC2)CC1	-5.1
CN(C)c1nnnn1Cc1ccc(Cl)cc1Cl	7.7
CNC(=O)NC(=O)C(C)OC(=O)CCCSc1nc2ccccc2s1 (stereo not drawn)	-5.4
N#Cc1c(N2CCN(C(=O)c3ccco3)CC2)nc(-c2ccccc2)c2c1CCCC2	-71.4
Cc1ccc(N2CCN(c3ccc(NC(=O)CCC(=O)O)cc3)CC2)cc1	-73.3
SMILES	INS promoter act
COC(=O)c1ccccc1S(=O)(=O)N1CCC(C(=O)OC(C)C(=O)NC(N)=O)CC1 (stereo not drawn)	-7.1
Nc1ccc2c3c(cccc13)CC2	377.4*
O=C(c1ccc(S(=O)(=O)c2cccc(Cl)c2)c([N+](=O)[O-])c1)N1CCN(Cc2ccccc2)CC1	-2.9
Cc1cc(C)c(S(=O)(=O)N2CCOC2CNC(=O)C(=O)NCCc2c[nH]c3ccccc23)c(C)c1 (stereo not drawn)	309.8*
COCC(C)NC(=O)NC(=O)c1ccc(Cl)cc1 (stereo not drawn)	77.4*
Cc1ccc(Sc2ncccc2COC(=O)Nc2c(C)cccc2C)cc1	110.3
O=C(CSc1ccc(-c2ccco2)nn1)Nc1ccccc1	-75.0
COc1ccc(C2C(C#N)=C(N)Nc3onc(C(C)(C)C)c32)c(OC)c1 (stereo not drawn)	-3.3
O=C(COC(=O)CC12CC3CC(CC(C3)C1)C2)Nc1cccnc1Cl	-5.3
COC(=O)C1=C(C)Nc2nnnn2C1c1ccccc1Cl (stereo not drawn)	7.7
Cc1ccc2c(c1)c(C)c(C)n2CC(O)CN1CCOCC1 (stereo not drawn)	533.3*
COc1cc(/C=N/OCC(=O)Nc2cc(C)on2)ccc1OCc1ccccc1	-3.7
O=C(CSc1ccccn1)NC1CCCC1	7.7
COc1ccc(C(=O)NNC2CC(=O)N(Cc3ccc(Cl)cc3)C2=O)cc1OC (stereo not drawn)	-3.2
COc1cc2ccccc2c2c1CCCC2=O	-5.7
CCn1ncc(CN2CCN(Cc3ccc(OC)c(C)c3C)C(CCO)C2)c1C (stereo not drawn)	183.3
COc1ccc(-n2c(C(C)n3nc(C)c([N+](=O)[O-])c3C)n[nH]c2=S)cc1 (stereo not drawn)	515.4*
CCC1CCCCN1CCCNC(=O)c1ccc2c(=O)n(Cc3ccc(OC)cc3)c(=O)[nH]c2c1 (stereo not drawn)	8.6
CCN(CC)c1ccc(NC(=O)Nc2ccc(C(C)=O)cc2)cc1	2.3
COc1ccc(C)cc1NC(=O)C(NC(=O)c1cc(OC)c(OC)c(OC)c1)C(C)C (stereo not drawn)	433.3*
COc1ccc(C(=O)Nc2ccc(Cl)cc2C(=O)NCCN2CCOCC2)cc1	5.1
COc1ccc(CCNC(=O)/C=C/C(=O)O)cc1	0.0
Cc1nn(C)c(Oc2cccc(Cl)c2)c1C(=O)Nc1ccc(F)cc1	-3.1
Cn1c(COc2ccccc2)nnc1SCc1nc2ccccc2[nH]1	-2.6
Cc1ccc(N=Nc2c(N)nn3c(C)cc(C)nc23)cc1	-81.8
CCN(CC)CCNC(=O)C(=O)NCC1OCCN1S(=O)(=O)c1ccc2c(c1)OCCO2 (stereo not drawn)	-9.1
COc1ccc(/C=C2/C(=O)N=C3SCCN32)cc1	2.9
Cc1ccc(S(=O)(=O)CCC(=O)N2CCc3ccccc32)cc1	3.6
COC(=O)CCC(=O)Nc1cc(S(=O)(=O)Nc2ccc(Cl)cc2)ccc1N1CCOCC1	103.3
COc1cc2c3nnc(-c4ccccc4)c-3cn(Cc3ccc(F)cc3)c2cc1OC	5.6
